The record followed here is ChEMBL document CHEMBL1153518 (J Med Chem, 2009).

For series [1], the system named is MT4. Put plainly: Cytotoxicity against human MT4 cells assessed as decrease in cell viability. Type of series: cell-based. A digest of the protocol:
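MT-4 viability was measured by automated propidium iodide-based cell counting, enumerating total and dead cells in untreated and compound-treated cultures.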

The subject of series [2] is Human alphaherpesvirus 1. Put plainly: Antiviral activity against HSV1 KOS infected in HEL cells assessed as inhibition of virus-induced cytopathicity. The class given is functional, organism-based. Conditions: Human alphaherpesvirus 1, KOS. A digest of the protocol:
(§1)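 Confluent human embryonic lung fibroblast monolayers inoculated with 100 CCID50 virus. After 1–2 h adsorption, residual virus was removed and cultures were incubated with varying compound concentrations. Cytopathicity was scored once untreated infected controls reached full cytopathicity.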

The subject of a further series is Human alphaherpesvirus 2. Put plainly: Antiviral activity against HSV2 G infected in HEL cells assessed as inhibition of virus-induced cytopathicity. Conditions: Human alphaherpesvirus 2, strain G. The class given is functional, organism-based. A digest of the protocol:
as §1

Series [3] relates to Human alphaherpesvirus 1. Briefly: Antiviral activity against acyclovir […]-resistant thymidine kinase-deficient HSV1 KOS infected in HEL cells assessed as inhibition of virus-induced cytopathicity. Conditions: Human alphaherpesvirus 1, KOS. Type of series: functional, organism-based. A digest of the protocol: as §1
The nature of series [4]: Cytotoxicity against HEL cells assessed as concentration required to cause alteration in cell alteration by microscopically. The class given is cell-based. Conditions: human.
For a further series, the system named is HEL. Briefly: Cytotoxicity against HEL cells assessed as inhibition of cell proliferation. Conditions: Homo sapiens. The class given is cell-based.
Series [5] deals with Human immunodeficiency virus 1. Put plainly: Antiviral activity against HIV1 3B/Lai infected in human CEM cells assessed as inhibition of virus-induced cytopathicity after 4 days. The conditions noted are these: Human immunodeficiency virus 1, 3B/Lai, CCRF-CEM, 96 h. Type of series: functional, organism-based. A digest of the protocol: (§2)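 Human CEM cells (~3 × 10^5 cells/mL) infected with 100 CCID50 per mL of HIV-1(IIIB) or HIV-2(ROD), then seeded into wells holding compound dilutions. Incubated 4 days at 37°C. Giant cell formation was scored microscopically.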

For series [6], the system named is Human immunodeficiency virus 2. Briefly: Antiviral activity against HIV2 ROD infected in human CEM cells assessed as inhibition of virus-induced cytopathicity after 4 days. Type of series: functional, organism-based. Conditions: Human immunodeficiency virus 2, ISOLATE ROD, CCRF-CEM, 96 h. A digest of the protocol: as §2
Series [7] has as its system MT4. Put plainly: Cytotoxicity against human MT4 cells assessed as inhibition of cell proliferation. The class given is cell-based.
For series [8], the system named is Human immunodeficiency virus 1. Put plainly: Antiviral activity against HIV1 3B/Lai infected in human MT4 cells assessed as suppression of p24 production after 3 days. The class given is functional, organism-based. The conditions noted are these: Human immunodeficiency virus 1, 3B/Lai, MT4, 72 h. A digest of the protocol: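 MT-4 cells (1 × 10^4 cells/mL) in fresh medium infected with X4LAI.04 stock, 10 μL (0.7 ng p24) per mL of cell suspension. Mixed with medium carrying compound dilutions and kept at 37°C. After 3 days, p24 was measured in culture supernatants.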

The next series relates to CCRF-CEM. Briefly: Cytotoxicity against human CEM cells assessed as decrease in cell viability. Type of series: cell-based.

SMILES strings stand for the structures. A value given as a limit tells only on which side of the number the result lay.

With `C[C@H](NP(=O)(OCCOCn1cnc2c(=O)[nH]c(N)nc21)Oc1ccccc1)C(=O)OCc1ccccc1` (stereo partly drawn), the IC50 in the series on MT4 [1] was found to be 33.8 µM; with HEL it was 91 µM; with CCRF-CEM, 42 µM. In addition, the EC50 in the series with Human alphaherpesvirus 1 [2] was 8 µM; in the series on Human alphaherpesvirus 2 it was 4 µM; with Human alphaherpesvirus 1 [3], 15 µM; in [5] it was 16 µM; in series [6], 11 µM; in series [8] it was 5.7 µM. Further, the MCC in series [4] was greater than 50 µM. Moreover, in the series on MT4 [7], the CC50 is greater than 150 µM.
For the compound `COC(=O)[C@H](C)NP(=O)(OCCOCn1cnc2c(=O)[nH]c(N)nc21)Oc1cccc2ccccc12` (stereo partly drawn), the values for the IC50 in the series with MT4 [1] and in the series with HEL were 18.7 µM and greater than 100 µM, respectively. The EC50 in the series on Human alphaherpesvirus 1 [2] stood at 16 µM; in the series on Human alphaherpesvirus 2 it was 10 µM; in the series with Human alphaherpesvirus 1 [3], 79 µM; in [5], 10 µM; in series [6] it was 13 µM; in [8], 4.7 µM. The MCC in [4] was greater than 50 µM. The 50% cytotoxic concentration (CC50) in the series on MT4 [7] is greater than 150 µM.
With `C[C@H](NP(=O)(OCCOCn1cnc2c(=O)[nH]c(N)nc21)Oc1cccc2ccccc12)C(=O)OCc1ccccc1` (stereo partly drawn), the half-inhibitory concentration (IC50) is greater than 150 µM with MT4 [1] and 20 µM in the series on HEL. In addition, the half-maximal effective concentration (EC50) in the series on Human alphaherpesvirus 1 [2] is 2 µM; in the series on Human alphaherpesvirus 2 it was 1.4 µM; in the series on Human alphaherpesvirus 1 [3], 10 µM; in [5], 15 µM; in [6], 8.9 µM; in [8], 0.8 µM. Further, the MCC in series [4] is no less than 20 µM.
On to `CC(C)OC(=O)[C@H](C)NP(=O)(OCCOCn1cnc2c(=O)[nH]c(N)nc21)Oc1ccccc1` (stereo partly drawn), for which the IC50 is greater than 150 µM in the series with MT4 [1], greater than 100 µM in the series on HEL and greater than 100 µM in the series with CCRF-CEM. For the same compound, the 50% effective concentration (EC50) in the series on Human alphaherpesvirus 1 [2] was 10 µM; in the series with Human alphaherpesvirus 2, 8.5 µM; in the series on Human alphaherpesvirus 1 [3], 27 µM; in series [6], greater than 100 µM; in series [8] it was greater than 150 µM. Also, the MCC in series [4] was greater than 50 µM. Moreover, in the series on MT4 [7], the CC50 was greater than 150 µM.
For `CCOC(=O)[C@H](C)NP(=O)(OCCOCn1cnc2c(=O)[nH]c(N)nc21)Oc1cccc2ccccc12` (stereo partly drawn), the figures for the IC50 in the series on MT4 [1], in the series with HEL and in the series with CCRF-CEM were 12 µM, greater than 100 µM and 32 µM, respectively. Moreover, the EC50 with Human alphaherpesvirus 1 [2] was determined as 32 µM; with Human alphaherpesvirus 2, 9.5 µM; with Human alphaherpesvirus 1 [3], 32 µM; in [5], 12 µM; in series [6], 42 µM; in [8], 1.7 µM. In addition, in series [4], the MCC was greater than 150 µM. The CC50 in the series on MT4 [7] was greater than 150 µM.
Turning to `C[C@H](NP(=O)(OCCOCn1cnc2c(=O)[nH]c(N)nc21)Oc1cccc2ccccc12)C(=O)OC(C)(C)C` (stereo partly drawn), the IC50 with MT4 [1] is greater than 150 µM; in the series with HEL, greater than 100 µM; with CCRF-CEM, greater than 100 µM. Further, the EC50 in the series with Human alphaherpesvirus 1 [2] is greater than 100 µM; in the series with Human alphaherpesvirus 2 it was 50 µM; in the series on Human alphaherpesvirus 1 [3], greater than 100 µM; in [5], greater than 100 µM; in series [6] it was greater than 100 µM; in [8], greater than 150 µM. In addition, in series [4], the MCC is greater than 50 µM. Moreover, in the series on MT4 [7], the CC50 is greater than 150 µM.
Turning to `CC(C)OC(=O)[C@H](C)NP(=O)(OCCOCn1cnc2c(=O)[nH]c(N)nc21)Oc1cccc2ccccc12` (stereo partly drawn), the half-maximal inhibitory concentration (IC50) with MT4 [1] was 72.5 µM; in the series on HEL it was greater than 100 µM; with CCRF-CEM it was 36 µM. The concentration for a half-maximal effect (EC50) was 15 µM with Human alphaherpesvirus 1 [2]; 10 µM with Human alphaherpesvirus 2; no less than 45 µM in the series on Human alphaherpesvirus 1 [3]; 6.2 µM in [5]; 12 µM in series [6]; 5.4 µM in series [8]. Also, the MCC in series [4] is greater than 50 µM. Besides, the CC50 in the series with MT4 [7] was greater than 150 µM.
